SUMO1-SIM PPI: SUMO1-SIM interaction modulation; P63165; SUMO1 binding to a labelled peptide, TR-FRET, 1 h; inhibition, % at 20 µM; 360,000 tested, 0.33% active; AID 602429; in the data active means inhibition above about 37%
Target sequence (P63165 whole entry, looked up): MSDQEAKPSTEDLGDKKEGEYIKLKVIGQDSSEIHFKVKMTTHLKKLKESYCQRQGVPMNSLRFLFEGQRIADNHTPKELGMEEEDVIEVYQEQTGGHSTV
FAS-TE inh: FAS thioesterase (human) inhibition; P49327; recombinant FAS-TE, OMFH fluorogenic substrate, fluorescence endpoint; inhibition, % at 15 µM; 360,000 tested, 0.67% active; AID 602261;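 active means compounds whose normalised, plate-corrected inhibition of enzyme fluorescence in the single-dose primary screen is 50% or more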
LMPTP inh: LMPTP (human) inhibition; AID 651560; recombinant LMPTP-A, OMFP fluorogenic substrate, fluorescence intensity; 360,000 tested, 0.22% active; inhibition, % at 20 µM;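 active means compounds that cut the enzyme signal by at least half of the control window in the single-dose screen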
Target sequence (P24666 whole entry, looked up): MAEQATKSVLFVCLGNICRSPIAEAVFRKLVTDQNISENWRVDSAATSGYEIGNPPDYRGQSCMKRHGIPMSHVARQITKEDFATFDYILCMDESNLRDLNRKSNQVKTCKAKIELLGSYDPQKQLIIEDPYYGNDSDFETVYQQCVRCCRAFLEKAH
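Assay system: LMPTP-A, protein tyrosine phosphatase of low molecular weight / Medium: pH 6.0 Bis-Tris buffer with DTT and Triton X-100 / Schedule: 50 min enzyme reaction at room temperature, protected from light / Measured by: endpoint fluorescence intensity from OMFP dephosphorylation / Read-out basis: % inhibition relative to no-enzyme and uninhibited control wells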
STEP block: inhibitors of human striatal-enriched phosphatase STEP; P54829; recombinant STEP, OMFP fluorogenic substrate, fluorescence; inhibition, % at 20 µM; 360,000 tested, 0.25% active; AID 588621;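 active means inhibition at 20 µM, scaled per plate between control wells, above about 37%, limit read from the data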
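material = STEP tyrosine phosphatase | reagent = fluorogenic phosphatase substrate OMFP at 25 µM final | doses = single compound dose of 20 µM, 1% DMSO final | schedule = 20 min reaction, room temperature, in the dark | measured by = fluorescence, 480/540 nm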
Scp1 inh: Scp-1 (human) phosphatase inhibition | Q9GZU7 | Recombinant Scp1, phosphopeptide, malachite green phosphate absorbance | inhibition, % at 20 µM | 340,000 tested, 0.88% active | AID 493091;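 active means inhibition above about 50% at 20 µM, limit read from the data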
Target sequence (Q9GZU7 76-261 limits assumed): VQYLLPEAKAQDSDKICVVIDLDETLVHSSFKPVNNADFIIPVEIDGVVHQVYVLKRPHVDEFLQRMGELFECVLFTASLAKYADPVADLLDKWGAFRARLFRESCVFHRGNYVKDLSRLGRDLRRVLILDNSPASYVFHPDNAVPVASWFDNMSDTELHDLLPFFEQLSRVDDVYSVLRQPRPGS
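Test system: SCP-1 phosphatase catalytic domain, residues 76-261; measured by: colorimetric phosphate reagent with accelerator and stabiliser, absorbance at 630 nm; timing: enzyme reaction 45 min at room temperature, colour 5 min, stabilisation 30 min; also added: Phosphorylated 17-residue peptide substrate; compound dosing: one concentration, 20 µM, with 1.0% DMSO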
FAS-TE conf: confirmation of human fatty acid synthase thioesterase inhibitors. shares compounds with FAS-TE inh. recombinant FAS-TE, OMFH fluorogenic substrate, fluorescence. inhibition, % at 15 µM. 2,300 tested, 45% active;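 active means compounds inhibiting the enzyme by at least 50% at 15 µM in any one of the replicates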
Each line names hits and unclear results; the compound was inactive in the other large screens (follow-up assays come after a bar, where shown). In the library only some 1.9% were active in any assay of this set; here they are far more common.

Cc1ccc(S(=O)(=O)N2CCOCC2)cc1C(=O)NCCN1C(=O)S/C(=C\c2ccccc2Cl)C1=O	FAS-TE inh 56 | FAS-TE conf inactive
CCC(=O)c1ccc(N2CCN(C(=O)c3ccc(F)cc3)CC2)c(F)c1	none
Cn1c(-c2ccccc2)c(Sc2ccccc2)c2cc(-c3ccc4[nH]ccc4c3)ccc21	none (no result: STEP block, Scp1 inh)
COc1ccc([C@@H]2[C@@H]3C(=O)N(C(C)(C)C)C(=O)[C@@H]3[C@]3(Cc4ccc(Cl)cc4)C(=O)N(c4cccc(Br)c4)C(=O)N23)cc1	FAS-TE inh 95 | FAS-TE conf inactive
CC(C)C[C@H]1CN(CCCC[C@H]2CNC(=O)C(=O)N2CC2CCCCC2)C(=O)C(=O)N1CC1CCCCC1	none (no result: STEP block, Scp1 inh)
CCOc1cccc2cc(C(=O)NCc3cccnc3)c(=O)oc12	none
CCN(Cc1ccccc1)c1ccc(N=Nc2nn(C)c(C)c2[N+](=O)[O-])cc1	FAS-TE inh 52 | FAS-TE conf 36
O=C(O)C1Cc2ccccc2CN1C(=O)COc1ccc(Cl)cc1Cl (configuration not stated)	none
O=C(O)c1cnn(-c2ccccc2)c1-c1ccncc1	none
CCSc1nc(O)cc(=O)[nH]1	none
COCCN1C(=O)CSCC1(C)C(=O)Nc1c(C)cccc1C (configuration not stated)	none (no result: FAS-TE inh, STEP block, Scp1 inh)
COc1ccc(Br)cc1/C=N/n1c(-c2ccccc2)n[nH]c1=S	none
Cc1ccc(SC2=C(Sc3ccc(C)cc3)C(=O)c3ccccc3C2=O)cc1	FAS-TE inh 70 | FAS-TE conf inactive
N#Cc1ccc(OCC(=O)OCC(=O)Nc2sccc2C(N)=O)cc1	none
Cc1cc(C)c(NC(=O)CS(=O)CC(=O)NC2CCCc3ccccc32)c(C)c1 (configuration not stated)	none
O=C(CCNC(=O)c1ccc([N+](=O)[O-])cc1)NC1CCCCCC1	FAS-TE inh 63.4 | FAS-TE conf 69.8
COc1cccc(S(=O)(=O)Nc2ccc3c(c2)C(=O)N(C)C[C@H](OC)[C@H](C)CN[C@@H](C)CO3)c1	none (no result: FAS-TE inh, STEP block, Scp1 inh)
Cc1nnc(Sc2cc(NCCCO)c([N+](=O)[O-])c3nonc23)s1	FAS-TE inh 62.7 | FAS-TE conf 69.5
O=C(Nc1ccc(F)c(Cl)c1)c1csc(COCCO)n1	none (no result: Scp1 inh)
COc1ccc(S(=O)(=O)N2CCCCC2)cc1NC(=O)c1ccc2ccccc2n1	FAS-TE inh 52.8 | FAS-TE conf inactive
COc1ccc(NC(=O)C(c2ccc(C#N)cc2)n2c(=O)c(-c3cc4ccccc4[nH]3)nc3ccccc32)cc1 (configuration not stated)	none (no result: FAS-TE inh, STEP block, Scp1 inh)
Cc1c([N+](=O)[O-])cc(C(=O)Nc2ccc(Cc3ccncc3)cc2)cc1[N+](=O)[O-]	FAS-TE inh 63.3 | FAS-TE conf 51.0
O=C(Nc1ccc(Cc2ccncc2)cc1)c1ccc(Cl)c([N+](=O)[O-])c1	FAS-TE inh 55.7 | FAS-TE conf 62.5
C[C@@]12C(=O)Nc3cc(F)ccc3C(=O)N1[C@H]1c3cc(Br)ccc3OC[C@@H]1[C@@H]2c1ccccc1	FAS-TE inh 80.4 | FAS-TE conf inactive
O=C(NCCOc1ccccc1)c1cc(C(=O)NCCOc2ccccc2)cc([N+](=O)[O-])c1	FAS-TE inh 75.3 | FAS-TE conf 76.6
COc1ccc(C#Cc2cccc(-c3nc(C(=O)N4CCN(C)CC4)cc4c3[C@H](CCO)N(S(=O)C(C)(C)C)C4)c2)cc1OC (some centres not stated)	none (no result: Scp1 inh)
C[C@]12C(=O)N(c3ccccc3)C(=O)N1[C@H]1c3ccccc3OC[C@@H]1[C@H]2c1ccccc1	FAS-TE inh 79.1 | FAS-TE conf inactive
Cc1ccc(CN2CC(=O)N3[C@H]4c5ccccc5OC[C@@H]4[C@H](c4ccccc4)[C@]3(C)C2=O)cc1	FAS-TE inh 50.6 | FAS-TE conf inactive
COc1ccc(CN2CCNC(=O)C2CC(=O)NCCCC2CCCC2)c(F)c1 (configuration not stated)	none
O=C(COC(=O)c1ccccc1)Nc1ccc2[nH]c(=O)[nH]c2c1	none
CCCNC(=O)C1(C)CCCN(C(=O)c2cccc(C(F)(F)F)c2)C1 (configuration not stated)	none (no result: Scp1 inh)
O=S1(=O)CC(N2CC=CC2)CN1Cc1cn(Cc2cccc(C(F)(F)F)c2)nn1 (configuration not stated)	none (no result: STEP block, Scp1 inh)
O=C(Cn1nc2ccccc2n1)N/N=C/c1cc(Cl)cc([N+](=O)[O-])c1O	FAS-TE inh 61.2 | FAS-TE conf 51.7
COc1ccc(S(=O)(=O)N2CCCCC2)cc1NC(=O)c1cccc(S(=O)(=O)N2CC(C)OC(C)C2)c1 (configuration not stated)	FAS-TE inh 65.3 | FAS-TE conf inactive
O=C(Nc1ccc(NC(=O)c2ccco2)cc1)c1ccco1	none
COc1ccc([N+](=O)[O-])cc1C(=O)Nc1ccc(Cc2ccncc2)cc1	FAS-TE inh 60.0 | FAS-TE conf 53.6
O=S(=O)(/N=C(\c1ccccc1)N1CCOCC1)c1ccc(Cl)cc1	none
CCn1c2ccccc2c2cc(NC(=O)COC(=O)c3cc(OC)c(OC)cc3OC)ccc21	FAS-TE inh 64 | FAS-TE conf inactive
Cc1ccc(C2(C)NC(=O)N(CC(=O)Nc3ccccc3C(=O)NC3CCCC3)C2=O)cc1 (configuration not stated)	none
Cc1cc(OCc2nc(N)nc(N)c2-c2ccc(Cl)c(Cl)c2)ccc1[N+](=O)[O-]	FAS-TE inh 51.2 | FAS-TE conf inactive
CCCCNC(=O)C1(C)CCN1C(=O)c1oc2ccccc2c1C (configuration not stated)	none (no result: Scp1 inh)
Cc1ccccc1-n1c(C)cc(/C=C2/C(=N)N3C(c4ccccc4)=CSC3=NC2=O)c1C	none
COc1ccc(-c2cc([N+](=O)[O-])ccc2OCC(=O)N(C)CC(=O)Nc2ccc(C)cc2)cc1	FAS-TE inh 60 | FAS-TE conf 64
O=C(Nc1nnc([C@@H]2C[C@H](O)[C@@H](CO)O2)s1)Nc1ccccc1C(F)(F)F	none (no result: Scp1 inh)
Cc1nnc(Sc2cc(NCCO)c([N+](=O)[O-])c3nonc23)s1	FAS-TE inh 64.8 | FAS-TE conf 63.6
CC(C)c1ccc(CCNC(=O)c2ccc([N+](=O)[O-])cc2)cc1	FAS-TE inh 66.5 | FAS-TE conf 73.0
CN1C[C@H](C(=O)NC2(C)OC3(O)[C@@H]4CCCN4C(=O)[C@H](Cc4ccccc4)N3C2=O)CC2c3cccc4[nH]cc(c34)C[C@H]21 (some centres not stated)	FAS-TE inh 58.8 | FAS-TE conf 73.0
COc1cc(-n2c(C)nc3ncn(-c4ccccc4)c3c2=O)cc(OC)c1OC	none (no result: Scp1 inh)
O=C(CCNC(=O)c1ccc([N+](=O)[O-])cc1)NCc1ccccc1	FAS-TE inh 59.5 | FAS-TE conf 71.9
CN(C)c1ccc2nc3ccc(=[N+](C)C)cc-3sc2c1	none
CN(c1ccccc1)S(=O)(=O)c1cccc(NC(=O)CCNC(=O)c2ccc([N+](=O)[O-])cc2)c1	FAS-TE inh 54.4 | FAS-TE conf 61.5
